From publication PMC10433466 (ACS Omega, 2023)
Converted amounts (≈) assume the structure as drawn. “And” between values parts separate entries of the source, which are not always exact repeats. Equal values may be shown once.

Tests used:
P. aeruginosa PA109084 = assay: Checkerboard assay with BLs; assay type: cell-based
P. aeruginosa PA107092 = assay: Checkerboard assay with BLs; assay type: cell-based
P. aeruginosa PA86052 [1] = assay: Checkerboard assay with BLs; assay type: cell-based
P. aeruginosa PA108590 [2] = assay: Checkerboard assay with BLs; assay type: cell-based
P. aeruginosa PA88949 = assay: Checkerboard assay with BLs; assay type: cell-based
P. aeruginosa PAO1 [3] = conditions: cited from earlier work
P. aeruginosa PAO1 [4] = assay: Antimicrobial susceptibility assay; assay type: cell-based; conditions: Pseudomonas aeruginosa, PAO1, read-out: minimum inhibitory concentration (MIC)
Method in brief: (§1)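 Broth microdilution following CLSI guidance. An overnight culture was adjusted in saline to 0.5 McFarland, diluted 1:50 in CAMHB and inoculated at about 5 × 10^5 cfu/mL final. Agents were twofold serially diluted in CAMHB, mixed with equal volumes of inoculum and held at 37 °C overnight. MIC was the lowest concentration without visible turbidity, read at 595 nm. Runs were done at least twice and repeated if outside twofold agreement.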

E. coli ATCC 25922 = assay: Antimicrobial susceptibility assay; assay type: cell-based; conditions: Escherichia coli, ATCC25922, read-out: minimum inhibitory concentration (MIC)
Method in brief: as §1

A. baumannii ATCC 17978 = assay: Antimicrobial susceptibility assay; assay type: cell-based; conditions: Acinetobacter baumannii, ATCC17978, read-out: minimum inhibitory concentration (MIC)
Method in brief: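 CLSI broth microdilution. Overnight culture adjusted in saline to 0.5 McFarland, then diluted 1:50 in cation-adjusted Mueller Hinton broth to about 5 × 10^5 cfu/mL final. Test compound twofold serially diluted in the same broth, mixed with an equal volume of inoculum, incubated at 37 °C overnight. MIC is the lowest concentration without visible turbidity (595 nm). Run at least twice; repeated if outside twofold agreement.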

P. aeruginosa PAO1 [5] = assay: Checkerboard RIF potentiation in CAMHB and Mg2+-supplemented CAMHB; assay type: cell-based; conditions: RIF alone
Method in brief: (§2)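 Checkerboard in CAMHB: the antibiotic or BL/BLI was twofold serially diluted on one axis and the adjuvant on the other. The inoculum was prepared as for MIC (0.5 McFarland, 1:50, about 5 × 10^5 cfu/mL) and plates ran at 37 °C overnight, with turbidity read at 595 nm. Each FIC is combination MIC over single-agent MIC, and FICI is their sum: ≤0.5 synergy, 0.5–4 additive, >4 antagonism. Runs were done at least twice.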

P. aeruginosa PA108590 [6] = assay: Potentiation of BL/BLI; assay type: cell-based
Method in brief: as §2

P. aeruginosa PAO1 [7] = assay: Checkerboard assay, antibiotic potentiation; assay type: cell-based; conditions: PMBN (7 μM) vs 2c 8 μg/mL (2 μM)
Method in brief: as §2

P. aeruginosa PA86052 [8] = assay: Potentiation of BL/BLI; assay type: cell-based
Method in brief: as §2

P. aeruginosa PAO1 [9] = assay: Outer membrane permeabilization assay; assay type: cell-based; conditions: NPN 10 μM
Method in brief: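 PAO1 suspension (OD600 0.4–0.6) was incubated with NPN (10 μM final) in 5 mM HEPES, 5 mM glucose and 5 μM CCCP for 30 min at room temperature in the dark. Test compound was then added at varying concentrations, and fluorescence (ex 350 / em 420 nm) was recorded every 30 s.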

[10] = ATM/AVI in the presence of 8 μg/mL compound 3 (3.5 μM) or PMBN (7 μM)
[11] = ATM/AVI with 8 μg/mL compound 3 (3.5 μM) or PMBN (7 μM)
[12] = CAZ/AVI in the presence of 8 μg/mL compound 3 (3.5 μM) or PMBN (7 μM)
[13] = CAZ/AVI with 8 μg/mL compound 3 (3.5 μM) or PMBN (7 μM)
[14] = CTZ/TAZ in the presence of 8 μg/mL compound 3 (3.5 μM) or PMBN (7 μM)
[15] = CTZ/TAZ with 8 μg/mL compound 3 (3.5 μM) or PMBN (7 μM)
[16] = IMI/REL in the presence of 8 μg/mL compound 3 (3.5 μM) or PMBN (7 μM)
[17] = IMI/REL with 8 μg/mL compound 3 (3.5 μM) or PMBN (7 μM)
[18] = MER/VAB in the presence of 8 μg/mL compound 3 (3.5 μM) or PMBN (7 μM)
[19] = MER/VAB with 8 μg/mL compound 3 (3.5 μM) or PMBN (7 μM)

## Cn1c(N)c(NC(=O)NCCN)c[n+]1CC1=C(C(=O)O)N2C(=O)[C@@H](NC(=O)/C(=N\OC(C)(C)C(=O)[O-])c3nsc(N)n3)[C@H]2SC1 [CTZ, ceftolozane]
P. aeruginosa PA109084; CTZ alone
  MICBL: 8 µg/mL and 4 µg/mL
P. aeruginosa PA107092; CTZ alone
  MICBL: 4 µg/mL
P. aeruginosa PA86052 [1]; CTZ alone
  MICBL: 8 µg/mL and 4 µg/mL
P. aeruginosa PA108590 [2]; CTZ alone
  MICBL: 8 µg/mL and 4 µg/mL
P. aeruginosa PA88949; CTZ alone
  MICBL: 4 µg/mL

## C[C@H]1[C@H](NC(=O)/C(=N\OC(C)(C)C(=O)O)c2csc(N)n2)C(=O)N1S(=O)(=O)O [ATM, aztreonam]
P. aeruginosa PA86052 [1]; ATM alone
  MICBL: 32 µg/mL
P. aeruginosa PA108590 [2]; ATM alone
  MICBL: 32 µg/mL

## NC[C@H]1O[C@H](O[C@H]2[C@H](O)[C@@H](O[C@H]3O[C@H](CO)[C@@H](O)[C@H](N)[C@H]3O)[C@H](N)C[C@@H]2N)[C@H](N)C[C@@H]1O [TOB, tobramycin]
P. aeruginosa PAO1 [3]
  synergy with NOV, RIF, MIN, LEV, CAZ: did not synergize
P. aeruginosa PAO1 [4]
  MIC: 0.5 µg/mL (≈ 1.07 µM)
E. coli ATCC 25922
  MIC: 2 µg/mL (≈ 4.28 µM)
A. baumannii ATCC 17978
  MIC: 0.5 µg/mL (≈ 1.07 µM)

## C[C@@H](O)[C@H]1C(=O)N2C(C(=O)O)=C(S[C@@H]3CN[C@H](C(=O)N(C)C)C3)[C@H](C)[C@H]12 [MER, meropenem]
P. aeruginosa PA109084; MER alone
  MICBL: 16 µg/mL
P. aeruginosa PA107092; MER alone
  MICBL: 32 µg/mL and 64 µg/mL
P. aeruginosa PA86052 [1]; MER alone
  MICBL: 16 µg/mL
P. aeruginosa PA108590 [2]; MER alone
  MICBL: 4 µg/mL and 8 µg/mL
P. aeruginosa PA88949; MER alone
  MICBL: 16 µg/mL and 32 µg/mL

## CC(C)(O/N=C(\C(=O)N[C@@H]1C(=O)N2C(C(=O)[O-])=C(C[n+]3ccccc3)CS[C@H]12)c1csc(N)n1)C(=O)O [CAZ, ceftazidime]
P. aeruginosa PA107092; CAZ alone
  MICBL: 128 µg/mL
P. aeruginosa PA86052 [1]; CAZ alone
  MICBL: 64 µg/mL
P. aeruginosa PA108590 [2]; CAZ alone
  MICBL: 64 µg/mL

## C[C@@H](O)[C@H]1C(=O)N2C(C(=O)O)=C(SCCN=CN)C[C@H]12 [IMI, imipenem]
P. aeruginosa PA109084; IMI alone
  MICBL: 16 µg/mL
P. aeruginosa PA107092; IMI alone
  MICBL: 32 µg/mL
P. aeruginosa PA86052 [1]; IMI alone
  MICBL: 64 µg/mL and 32 µg/mL
P. aeruginosa PA108590 [2]; IMI alone
  MICBL: 32 µg/mL
P. aeruginosa PA88949; IMI alone
  MICBL: 64 µg/mL

## CO[C@H]1/C=C/O[C@@]2(C)Oc3c(C)c(O)c4c(O)c(c(/C=N/N5CCN(C)CC5)c(O)c4c3C2=O)NC(=O)/C(C)=C\C=C\[C@H](C)[C@H](O)[C@@H](C)[C@@H](O)[C@@H](C)[C@H](OC(C)=O)[C@@H]1C [RIF, rifampicin]
P. aeruginosa PAO1 [5]; CAMHB
  MICRIF: 32 µg/mL
P. aeruginosa PAO1 [5]; CAMHB with 20 mM Mg2+
  MICRIF: 32 µg/mL

## polymyxin B nonapeptide [PMBN]
P. aeruginosa PA108590 [6]; [10]
  MICBL/BLI [MIC with 3 or PMBN]: 2 µg/mL
P. aeruginosa PA108590 [6]; [11]
  fold potentiation: 16 fold
P. aeruginosa PA108590 [6]; [12]
  MICBL/BLI [MIC with 3 or PMBN]: 4 µg/mL
P. aeruginosa PA108590 [6]; [13]
  fold potentiation: 32 fold
P. aeruginosa PA108590 [6]; [14]
  MICBL/BLI [MIC with 3 or PMBN]: 2 µg/mL
P. aeruginosa PA108590 [6]; [15]
  fold potentiation: 2 fold
P. aeruginosa PA108590 [6]; [16]
  MICBL/BLI [MIC with 3 or PMBN]: 1 µg/mL
P. aeruginosa PA108590 [6]; [17]
  fold potentiation: 32 fold
P. aeruginosa PA108590 [6]; [18]
  MICBL/BLI [MIC with 3 or PMBN]: 4 [4] μg/mL
P. aeruginosa PA108590 [6]; [19]
  fold potentiation: 1 fold
P. aeruginosa PAO1 [7]
  MIN potentiation relative to trimer 2c: 4 fold
P. aeruginosa PA86052 [8]; [10]
  MICBL/BLI [MIC with 3 or PMBN]: 0.0625 µg/mL
P. aeruginosa PA86052 [8]; [11]
  fold potentiation: 1024 fold
P. aeruginosa PA86052 [8]; [12]
  MICBL/BLI [MIC with 3 or PMBN]: 0.25 µg/mL
P. aeruginosa PA86052 [8]; [13]
  fold potentiation: 512 fold
P. aeruginosa PA86052 [8]; [14]
  MICBL/BLI [MIC with 3 or PMBN]: 0.0625 µg/mL
P. aeruginosa PA86052 [8]; [15]
  fold potentiation: 128 fold
P. aeruginosa PA86052 [8]; [16]
  MICBL/BLI [MIC with 3 or PMBN]: 0.125 µg/mL
P. aeruginosa PA86052 [8]; [17]
  fold potentiation: 512 fold
P. aeruginosa PA86052 [8]; [18]
  MICBL/BLI [MIC with 3 or PMBN]: 0.0312 µg/mL
P. aeruginosa PA86052 [8]; [19]
  fold potentiation: 512 fold
P. aeruginosa PAO1 [9]
  NPN fluorescence (OM permeabilization): increased fluorescence
